The list is not random: actives were taken first. Their share in the collection is about 0.72%.
mIAP inh – inhibitors of mouse IAP, primary screen, biochemical, luminescence, uHTS; intestinal alkaline phosphatase [Mus musculus]; purified mouse IAP, CDP-Star luminescence, 30 min; inhibition, % at 10 µM; hit rate 0.2% among 330,000;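 active = inhibition of at least 40% at 10 µM in the primary screen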
hIAP act – human IAP activators, primary screen, biochemical, luminescence, uHTS. activation factor at 10 µM. purified human IAP, CDP-Star luminescence, 30 min; active compounds read high; 1 = vehicle-only enzyme, 0 = enzyme-free background. hit rate 0.16% among 330,000. Intestinal-type alkaline phosphatase (Homo sapiens), P09923;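 active = activation factor of the enzyme at least 2-fold when tested at 20 µM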
Target sequence (P09923 whole entry, looked up): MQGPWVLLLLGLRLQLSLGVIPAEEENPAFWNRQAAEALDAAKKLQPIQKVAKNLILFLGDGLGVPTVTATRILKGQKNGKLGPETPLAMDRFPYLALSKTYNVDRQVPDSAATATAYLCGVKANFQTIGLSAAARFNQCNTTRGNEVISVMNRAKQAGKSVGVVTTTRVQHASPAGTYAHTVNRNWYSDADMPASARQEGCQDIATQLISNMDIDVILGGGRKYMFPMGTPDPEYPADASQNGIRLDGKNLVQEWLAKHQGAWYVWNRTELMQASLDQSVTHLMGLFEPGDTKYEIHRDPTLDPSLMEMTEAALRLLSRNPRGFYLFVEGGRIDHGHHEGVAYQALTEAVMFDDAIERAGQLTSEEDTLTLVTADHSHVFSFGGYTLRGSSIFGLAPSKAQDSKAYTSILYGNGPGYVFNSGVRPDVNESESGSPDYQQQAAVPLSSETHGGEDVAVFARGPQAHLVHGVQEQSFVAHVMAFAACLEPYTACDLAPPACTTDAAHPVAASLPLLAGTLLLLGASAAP
hIAP inh – human IAP inhibitors, primary screen, biochemical, luminescence, uHTS | purified IAP, CDP-Star luminescence, 30 min | inhibition, % at 10 µM | Intestinal-type alkaline phosphatase (Homo sapiens), P09923 | hit rate 0.12% among 330,000;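 active = inhibition reaching a set limit with compound at 10 µM in the primary screen, cut at about 35% in these data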
bIAP act – bovine intestinal alkaline phosphatase activators, primary screen, biochemical, bovine IAP, CDP-star luminescence. purified bovine IAP, 30 min; active compounds read high; fold of DMSO-control signal, blank-subtracted. activation factor at 20 µM. hit rate 0.17% among 200,000. AID 1016, 2008;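 active = activation factor of 2 or more at 20 µM, a signal rise over negative controls twice the positive control's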
mIAP act – activators of mouse IAP, primary screen, biochemical, luminescence, uHTS | muIAP, CDP-Star luminescence, 30 min; active compounds read high; 1 = vehicle-only enzyme signal, 0 = enzyme-free wells | activation factor at 10 µM | hit rate 0.24% among 330,000 | AID 2805, 2010;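 active = activation factor of at least 2 at 20 µM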
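System: mouse IAP enzyme. Reagent: CDP-Star chemiluminescent phosphatase substrate. Benchmarks: DMSO wells, no-enzyme wells. Times: 30 min enzyme-substrate-compound incubation at room temperature. Detection: luminescence from enzymatic CDP-Star hydrolysis. Doses: test compounds delivered from DMSO solution.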
bIAP inhibitor – bovine intestinal alkaline phosphatase inhibitors, primary screen, selectivity assay for TNAP inhibitor project, biochemical, bovine IAP, CDP-star luminescence | 190,000 tested, under 10 active | purified bovine IAP, 30 min | alkaline phosphatase, intestinal [Bos taurus] | inhibition, % at 20 µM;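 active = over 50% inhibition of intestinal alkaline phosphatase at 20 µM in the single-dose screen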
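test system = bovine IAP enzyme | medium = DEA buffer 100 mM, pH 9.8, with MgCl2 1.0 mM, ZnCl2 0.02 mM | detection = luminescence | dosing = single compound dose of 20 µM, 2% DMSO final | incubation = 30 min reaction at room temperature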
mIAP inh conf – inhibitors of mouse IAP, confirmation, biochemical, luminescence, single concentration; inhibition, % at 10 µM; purified mouse IAP, CDP-Star luminescence, 30 min; AID 434971, 2010; shares compounds with mIAP inh; hit rate 4.7% among 11,000;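 active = inhibition of at least 40% at 10 µM in either of the two replicates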
A number is an active result; - = inactive; . = no result given.

SMILES | mIAP inh | hIAP act | hIAP inh | bIAP act | mIAP act | bIAP inhibitor | mIAP inh conf
Cc1cccc(NC(=O)NC2CCCCCCC2)c1 | - | - | - | . | 2.2 | . | -
CCN(CC(=O)Nc1cccc(F)c1)Cc1nc2ccccc2c(=O)[nH]1 | - | - | - | - | - | - | .
N#Cc1c(SCC(=O)Nc2nc3ccccc3s2)sc2c(O)cc(=O)[nH]c12 | 60.6 | - | - | . | - | . | 72.6
Cc1cc(-c2csc(N)n2)c(C)n1C | - | - | - | - | - | - | .
O=C1c2ccccc2[C@@H]2C[C@H]3O[C@H]3CCN12 | - | . | . | . | - | . | .
Cc1ccccc1C(=O)N1CCN=C1SCc1ccc([N+](=O)[O-])cc1 | - | - | - | - | - | - | .
O=C1CCCc2ccccc2N1 | - | - | - | - | - | - | .
CC(C)(C)OC(=O)C[C@@H]1C/C=C\C[C@@H](CC(=O)N(CCO)Cc2ccccc2)C(=O)N2CCC[C@@H]2COC1=O | - | - | - | . | - | . | .
CN(CC(=O)Nc1ccccc1Cl)C(=O)CSc1nnc(-c2ccco2)n1C | - | - | - | . | - | . | .
O=C(COC(=O)c1cc(Br)ccc1Cl)NC(=O)NCc1ccccc1 | - | - | - | - | - | - | .
COCc1ccc(CN2CCC(C(=O)Nc3cccc(-c4cccc(Cl)c4)c3)CC2)o1 | - | - | - | . | 2.75 | . | -
O=C(CSc1nnc(-c2ccco2)o1)c1ccccc1 | 44 | - | - | - | - | - | 43
Cc1cc(O)c(N=Cc2cc3c(cc2[N+](=O)[O-])OCO3)cc1C | 51 | - | - | . | - | . | 60
COc1ccc(N(CC(=O)NCc2ccco2)C(=O)CCC(=O)Nc2ccccn2)cc1 | - | - | - | . | - | . | .
O=C(Nc1cccc(-c2cccc(Cl)c2)c1)C1CCN(Cc2ccc(CO)o2)CC1 | - | - | - | . | 4 | . | -
Cc1ccc2[nH]c(=O)c(C(c3nnnn3Cc3ccccc3)N3CCc4ccccc43)cc2c1 (configuration not stated) | 55 | - | - | - | - | - | 64
CC/C(=N\NC(=O)C1CCCC1)c1ccc(Br)cc1 | - | - | - | . | - | . | .
Cc1cc(NC(=O)Nc2ccc(Cl)c(Cl)c2)n(-c2ccccc2)n1 | - | - | - | . | 4.27 | . | -
Cc1cc(N(C)C)nc(Nc2ccccc2)n1 | - | - | - | . | - | . | .
O=C(CCl)Nc1nc(-c2ccco2)c(-c2ccco2)s1 | 76.8 | - | - | - | - | - | 73.9
Cc1ccc(NC(=O)CCOc2ccccc2C)cc1F | - | - | - | - | - | - | .
NS(=O)(=O)c1ccc(-c2ccc(/C=C3\C(=O)Nc4ccccc43)o2)cc1 | - | - | - | . | - | . | .
CC(C)OC(=O)c1sc2nc(-c3ccccc3)ccc2c1N | - | - | - | - | - | - | .
S=C(NCCC(c1ccccc1)c1ccccc1)Nc1cccc(Cl)c1 | - | - | - | - | 4.1 | - | -
C=CCn1c(SCC(=O)c2ccc(O)c(O)c2)nnc1-c1ccccc1OC | - | - | - | - | - | - | .
SMILES | mIAP inh | hIAP act | hIAP inh | bIAP act | mIAP act | bIAP inhibitor | mIAP inh conf
C#CCOCCOCCOCCNc1nc(N2CCN(C(=O)CCCCCCCCCCNC(=O)[C@H](CCCCN)n3cc(CCCC(=O)O)nn3)CC2)nc(N2CCN(C(=O)CCCCCCCCCCNC(=O)[C@H](CCCN=C(N)N)n3cc(C[C@@H](C)CC)nn3)CC2)n1 | - | - | - | . | 2.24 | . | -
CC(C)COc1ccc(C(=O)Nc2ncn[nH]2)cc1 | - | - | - | . | - | . | .
Cn1c(CCN2CCCCC2)nc2cc(NC(=O)NC3CCCCC3)ccc21 | - | - | - | - | - | - | .
NC(=O)c1sc2nc(-c3cccnc3)ccc2c1N | - | - | - | . | - | . | .
Cc1cccc(S(=O)Cc2ccc(C(=O)N3CCOCC3)o2)c1 (configuration not stated) | - | - | - | . | - | . | .
Cc1cccc(-n2nc(CC#N)c(C#N)c2N)c1 | - | - | - | - | - | - | .
COC(=O)c1ccc(CN2CCCCC2)cc1 | - | - | - | . | - | . | .
Cn1nc(C(=O)N2CCN(c3ccccc3F)CC2)c2c1-c1ccccc1S(=O)(=O)C2 | - | - | - | . | - | . | .
Cc1cccc(NC(=O)CN2CCN(C(=O)c3c(C)nn(Cc4ccccc4)c3C)CC2)c1C | - | - | - | . | - | . | .
CCC(C)c1ccccc1N1CC(C(=O)N(C)CC(=O)Nc2cccc(F)c2)CC1=O (configuration not stated) | - | - | - | . | - | . | .
O=C(CCCN1C(=O)/C(=C/c2ccco2)SC1=S)Nc1ccccc1C(=O)O | 69 | - | - | . | - | . | 62
Cc1cc(/C=C2\SC(=S)NC2=O)c(C)n1-c1ccccc1 | 43.4 | - | - | . | - | . | 48.3
CC(=O)NCc1ccc(-c2csc(NC(=O)CCc3nc4ccccc4c(=O)[nH]3)n2)s1 | 45.5 | - | - | . | - | . | 44.8
C[C@H](CO)N1C[C@H](C)[C@@H](CN(C)S(C)(=O)=O)Oc2ccc(NC(=O)Nc3ccc4c(c3)OCO4)cc2C1=O | - | - | - | . | - | . | .
COc1ccc(-n2nc3c(c2NC(=O)COc2ccccc2)CS(=O)C3)cc1 (configuration not stated) | - | - | - | . | - | . | .
Cc1cc(-c2csc(N)n2)c(C)n1Cc1ccco1 | 51 | - | - | - | - | - | 43
COc1cc(-c2nnc(SCc3cc(=O)oc4cc(O)c(O)cc34)o2)cc(OC)c1OC | 69 | - | - | - | - | - | 73
NC(=O)c1sc2nc(-c3ccco3)ccc2c1N | 44 | - | - | - | - | - | 52
N#CC1=C(N)n2c(s/c(=C\c3ccco3)c2=O)=C(C#N)C1c1ccco1 (configuration not stated) | 68 | - | - | - | - | - | 88
COc1cc(CNc2ncnc3c2[nH]c2ccc(C)cc23)cc(OC)c1 | - | - | - | . | 3.12 | . | -
COc1cc(C2c3c(-c4ccccc4O)n[nH]c3C(=O)N2Cc2ccco2)cc(OC)c1OC (configuration not stated) | - | - | - | . | - | . | .
N=C1S/C(=C\c2ccco2)C(=O)N1c1ccc2c(c1)OCO2 | 52 | - | - | - | - | - | 78
CCOc1cc(C2NC(=O)CCC2[N+](=O)[O-])cc(Br)c1OCC (configuration not stated) | - | - | - | . | - | . | .
CCOC(=O)COc1c(/C=N\O)cc(Cl)cc1OC | - | - | - | - | - | - | .
CC1=NN(c2ccccc2)C(=O)/C1=C\C=C1/N(C)c2ccccc2C1(C)C | - | - | - | - | - | - | .

From PubChem
